For 167 variants, yeast fitness results are on record in the RNAGym collection of RNA variant scans (doi:10.1126/science.aae0568).

This sample holds only a part of the variants without activity.

To fix the notation:
B1: tRNA (parent)
chain: GUUCCGUUGGCGUAAUGGUAACGCGUCUCCCUCCUAAGGAGAAGACUGCGGGUUCGAGUCCCGUACGGAACG

The variants in this series derive from B1. In words: yeast fitness relative to wild type (ratio to wild type); higher = fitter; tRNA-Arg(CCU), competitive growth, 37 C, YPD. The procedure, abridged: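 A pool of Saccharomyces cerevisiae strains, each with a tRNA-Arg(CCU) gene variant at the native genomic locus, was competed in YPD at 37°C for 24 hours across six parallel replicates. The variants had been chemically synthesised at a 3% per-site mutation rate over 69 sites, and gene amplicons before and after competition were read by 100-nucleotide paired-end sequencing. Darwinian fitness relative to wild type rested on changes in genotype frequencies. Genotypes required ≥ 100 starting reads, and estimates < 0.5 were set to 0.5.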
With G12A C24G U26G A40U, the yeast fitness is no more than 0.5.

With G12A A36C G41A U53C, the yeast fitness was no more than 0.5.

Turning to G12A A43U, the yeast fitness worked out at 0.889.

On to G12A A43C, for which the yeast fitness worked out at 0.855.

As to G12A A43G, the yeast fitness was determined as 0.988.

On to G12A C29A A42U C46U C55A G56C, for which the yeast fitness was no more than 0.5.

On to G12A A36G C49G, for which the yeast fitness was no more than 0.5.

For G12A C27G C55A G58A, the yeast fitness is no more than 0.5.

As to G12A A36G U47G U54C A65U, the yeast fitness was no more than 0.5.

G12A C30A C55A G67A: the yeast fitness was no more than 0.5.

As for G12A C30G U47C U54C, the yeast fitness was no more than 0.5.

G12A C22G C31G: the yeast fitness came out at 0.662.

In the case of G12A C24G C33A A40C, the yeast fitness was no more than 0.5.

As for G12A C24A C27A, the yeast fitness was no more than 0.5.

On to G12A C31A A42G A57U U59A, for which the yeast fitness was no more than 0.5.

In the case of G12A C27G U32G G67C, the yeast fitness was no more than 0.5.

In the case of G12A A37G A65C, the yeast fitness is no more than 0.5.

For the variant G12A A40C U64G, the yeast fitness was no more than 0.5.

As to G12A A36C G51A, the yeast fitness was determined as 0.603.

Consider G12A A36G U47G, for which the yeast fitness worked out at 0.584.

In the case of G12A C24G G38A A40C A43C C46U G68C A69U, the yeast fitness was no more than 0.5.

As to G12A C24U C29A, the yeast fitness was no more than 0.5.

With G12A C24G A36G A65U, the yeast fitness is no more than 0.5.

With G12A C33G G39C A69C, the yeast fitness is no more than 0.5.

As for G12A C29A A45G, the yeast fitness is no more than 0.5.

Consider G12A C24U G38C C62G, for which the yeast fitness was no more than 0.5.

Regarding G12A A37U A57C, the yeast fitness was found to be 0.608.

Turning to G12A A40C U59G A65G, the yeast fitness was no more than 0.5.

Consider G12A A42C C55U, for which the yeast fitness was no more than 0.5.

Take G12A C22G A69U: the yeast fitness stood at 0.791.

G12A A40C C55A: the yeast fitness is no more than 0.5.

For the variant G12A C27G A43G U64G, the yeast fitness was no more than 0.5.

G12A C24U G67A A69U: the yeast fitness was no more than 0.5.

For G12A C29U C55G A65U, the yeast fitness was no more than 0.5.

G12A C22A: the yeast fitness came out at 1.03.

As to G12A C22U, the yeast fitness was 0.873.

Regarding G12A C31A U32C U53C C60G, the yeast fitness is no more than 0.5.

As to G12A C27G A69C, the yeast fitness is no more than 0.5.

As for G12A A65C, the yeast fitness turned out to be 0.851.

Consider G12A C22U C24U, for which the yeast fitness is no more than 0.5.

For G12A A42G, the yeast fitness stood at 0.837.

As for G12A A70C, the yeast fitness was determined as 0.936.

As for G12A C27G A65G G68U, the yeast fitness is 0.544.

For the variant G12A A36C A40U G41C, the yeast fitness is 0.576.

In the case of G12A C22G A45G C49U U53A C66G, the yeast fitness was no more than 0.5.

As for G12A C24A A36U U54C C61U, the yeast fitness was no more than 0.5.

On to G12A C22U A37U G50C C66U, for which the yeast fitness amounted to 0.538.

G12A C22U C30G C31A G39C A57G: the yeast fitness was no more than 0.5.

For the variant G12A C31G C34A, the yeast fitness was 0.585.

Consider G12A C29A G68A A69C, for which the yeast fitness is no more than 0.5.

G12A A21G C34U: the yeast fitness is no more than 0.5.

Consider G12A C30U U54A, for which the yeast fitness stood at 0.52.

G12A C30U U54C: the yeast fitness was no more than 0.5.

Take G12A A36U A37G: the yeast fitness was 0.543.

Turning to G12A A36G U47G A65U, the yeast fitness turned out to be 0.646.

Take G12A A36C G41C: the yeast fitness is no more than 0.5.

Regarding G12A C27G G48A, the yeast fitness was no more than 0.5.

As for G12A C24G C29A A69U A70G, the yeast fitness is no more than 0.5.

In the case of G12A A42C C49A C61U, the yeast fitness is no more than 0.5.

On to G12A A37G U59C, for which the yeast fitness was no more than 0.5.

For G12A A21G C31A, the yeast fitness stood at 0.625.

As for G12A A57C A65C A70C, the yeast fitness is no more than 0.5.

For G12A A40G C46A C61U, the yeast fitness was no more than 0.5.

Turning to G12A C31U A36C G39C C55U A57U, the yeast fitness is no more than 0.5.

G12A C30U: the yeast fitness turned out to be 0.836.

Regarding G12A C30A, the yeast fitness stood at 0.915.

For the variant G12A C30A C46G, the yeast fitness amounted to 0.649.

For G12A C27G A40G, the yeast fitness is no more than 0.5.

As for G12A A43C C46U, the yeast fitness is 0.764.

Regarding G12A A42G A69U, the yeast fitness was 0.688.

G12A A37G A65G A69C: the yeast fitness is no more than 0.5.

As to G12A A21G C31A A65U A70U, the yeast fitness was no more than 0.5.

Regarding G12A A37C C61U, the yeast fitness was no more than 0.5.

Regarding G12A A43U C62U, the yeast fitness amounted to 0.807.

In the case of G12A A42G A65U, the yeast fitness is no more than 0.5.

For G12A A42G A65C, the yeast fitness stood at 0.6.

Regarding G12A C29A G67C, the yeast fitness is no more than 0.5.

Consider G12A A42C G52A, for which the yeast fitness is 0.585.

As for G12A A43U A45C A57G C60U G68C, the yeast fitness is no more than 0.5.

Take G12A C22G A57C: the yeast fitness is 0.549.

G12A C33G C46U G50C: the yeast fitness turned out to be 0.595.

Regarding G12A A45G U47C U59A, the yeast fitness was no more than 0.5.

Consider G12A C27G C34A C49A C60G C61U, for which the yeast fitness was 0.527.

For the variant G12A C27U C30A C55U A57C, the yeast fitness is no more than 0.5.

As to G12A C24U U64G, the yeast fitness was no more than 0.5.

As to G12A A37G G39C A57C, the yeast fitness is no more than 0.5.

G12A C29A A42U: the yeast fitness is 0.616.

G12A C24U: the yeast fitness turned out to be 0.697.

For G12A C24A, the yeast fitness worked out at 0.751.

In the case of G12A C24G, the yeast fitness stood at 0.758.

Regarding G12A C29U U64A, the yeast fitness is no more than 0.5.

For the variant G12A C27A G56C, the yeast fitness worked out at 0.533.

For G12A C24G C33G A36C A37C A42C A65U, the yeast fitness was no more than 0.5.

As for G12A A43U A45C G67C G68U, the yeast fitness was no more than 0.5.

For the variant G12A C24U C31G, the yeast fitness is 0.532.

For G12A C24U C34U G58C C62G G67A, the yeast fitness was 0.542.

For the variant G12A C24G C29A C55U C61G A65G G68A, the yeast fitness was no more than 0.5.

Turning to G12A C27G A36U, the yeast fitness was determined as 0.599.

As for G12A A40U, the yeast fitness worked out at 1.

For the variant G12A A40G, the yeast fitness is 0.871.

In the case of G12A A40C, the yeast fitness is 0.792.

As for G12A C27G A70C, the yeast fitness was no more than 0.5.

For the variant G12A C33U G41C, the yeast fitness is no more than 0.5.

Take G12A C22A A57C U64A: the yeast fitness is no more than 0.5.

In the case of G12A C30U U47A U54C, the yeast fitness was no more than 0.5.

Consider G12A A21U C55U C62G, for which the yeast fitness was no more than 0.5.

Turning to G12A C22G G52C G58C A65U, the yeast fitness is 0.53.

In the case of G12A A36U A37C A43G A57U, the yeast fitness is no more than 0.5.

With G12A C24G A43C C62U A65G, the yeast fitness came to 0.636.

As to G12A C27G C46A C55U, the yeast fitness was 0.603.

In the case of G12A C24G U26G G39C C49G, the yeast fitness was determined as 0.511.

Turning to G12A A36U G63A, the yeast fitness is no more than 0.5.

In the case of G12A C30G C49A G51A, the yeast fitness is no more than 0.5.

Consider G12A A37G A43G U53A G58C C66G, for which the yeast fitness was no more than 0.5.

On to G12A A40C A69C, for which the yeast fitness came to 0.757.

As for G12A C27G, the yeast fitness stood at 0.71.

Consider G12A C27U, for which the yeast fitness was found to be 0.942.

As to G12A C27A, the yeast fitness amounted to 0.844.

As to G12A A40C C61A, the yeast fitness is no more than 0.5.

For the variant G12A A42G A45G U54A C62A, the yeast fitness was no more than 0.5.

Take G12A C31U A70G: the yeast fitness worked out at 0.803.

For G12A A21U C66U A69C, the yeast fitness is no more than 0.5.

For G12A C30A A70U, the yeast fitness amounted to 0.759.

Take G12A C24U G58A U59A A65U: the yeast fitness is no more than 0.5.

With G12A C24G C29A U47A C62A, the yeast fitness was no more than 0.5.

Regarding G12A C27U G51C A57U, the yeast fitness came out at 0.534.

For the variant G12A C27G U32G, the yeast fitness is no more than 0.5.

As for G12A C24U C34U, the yeast fitness worked out at 0.519.

For the variant G12A C24U C34G, the yeast fitness was determined as 0.696.

As to G12A C27U C33U U47A A70C, the yeast fitness was no more than 0.5.

Turning to G12A A21U A69C, the yeast fitness was no more than 0.5.

With G12A A45C, the yeast fitness worked out at 0.834.

On to G12A C33A A40G A70U, for which the yeast fitness was no more than 0.5.

Turning to G12A C33G G38C, the yeast fitness is no more than 0.5.

Turning to G12A C27A C30G G68U, the yeast fitness was no more than 0.5.

Turning to G12A A69U, the yeast fitness is 1.03.

For the variant G12A A69G, the yeast fitness came to 0.907.

On to G12A A69C, for which the yeast fitness came out at 0.866.

Regarding G12A C24A A36C A70C, the yeast fitness was no more than 0.5.

As for G12A A36G C55U A69U, the yeast fitness was no more than 0.5.

Regarding G12A A65G A69C, the yeast fitness was 0.556.

Regarding G12A A42G U54A A65C, the yeast fitness was no more than 0.5.

For the variant G12A C29A U35A, the yeast fitness is no more than 0.5.

With G12A C24G U35A A40U G41A A42C, the yeast fitness was no more than 0.5.

G12A A65C C66U G67U: the yeast fitness is 0.612.

Consider G12A C22U C31G G48C, for which the yeast fitness is no more than 0.5.

Regarding G12A C27U C30G A42G C55U A57C, the yeast fitness was no more than 0.5.

With G12A C27G A42C, the yeast fitness was 0.548.

Regarding G12A C22A C24A A36U U53A, the yeast fitness is no more than 0.5.

For G12A C31U G41A, the yeast fitness amounted to 0.686.

For G12A C24U A36C C46U C60U A65C, the yeast fitness amounted to 0.729.

As to G12A C29A C31G C60A, the yeast fitness is no more than 0.5.

Regarding G12A C24U G67C, the yeast fitness was determined as 0.603.

With G12A C29U, the yeast fitness was 0.735.

As to G12A C24A A36U C61U G67U, the yeast fitness is 0.69.

On to G12A A36G, for which the yeast fitness was 0.906.

G12A A36C: the yeast fitness was found to be 0.628.

As for G12A C31G G48C C66G, the yeast fitness was no more than 0.5.

With G12A C31U C55G G67C, the yeast fitness was no more than 0.5.

With G12A A42U C60G A69G, the yeast fitness was no more than 0.5.

As for G12A C31G, the yeast fitness was 0.963.

Consider G12A A43U G48A C61G A70C, for which the yeast fitness is no more than 0.5.

For G12A A21U C55G C60A C61G C66G, the yeast fitness was no more than 0.5.

As for G12A C27G C55A C66U, the yeast fitness is no more than 0.5.

For G12A C29G C34U A36C C61A, the yeast fitness was 0.553.

G12A C31U C61U U64A: the yeast fitness is no more than 0.5.

Turning to G12A A37C A45C G52C A70U, the yeast fitness is no more than 0.5.
